Screens (PubChem)
The list is a sample of the results.
Apaf-1 act: activators of human Apaf-1 apoptosome, primary screen, biochemical, DEVD-Rh110 fluorescence, uHTS; Apoptotic protease-activating factor 1 (Homo sapiens), O14727; AID 489031, 2010; 330,000 tested, 0.31% active; Apaf-1 apoptosome caspase-3 activation; active compounds read low; activity change, negative = activation, % at 20 µM;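 active means activity change at or below -40% at 20 µM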
Target sequence (O14727 whole entry, looked up): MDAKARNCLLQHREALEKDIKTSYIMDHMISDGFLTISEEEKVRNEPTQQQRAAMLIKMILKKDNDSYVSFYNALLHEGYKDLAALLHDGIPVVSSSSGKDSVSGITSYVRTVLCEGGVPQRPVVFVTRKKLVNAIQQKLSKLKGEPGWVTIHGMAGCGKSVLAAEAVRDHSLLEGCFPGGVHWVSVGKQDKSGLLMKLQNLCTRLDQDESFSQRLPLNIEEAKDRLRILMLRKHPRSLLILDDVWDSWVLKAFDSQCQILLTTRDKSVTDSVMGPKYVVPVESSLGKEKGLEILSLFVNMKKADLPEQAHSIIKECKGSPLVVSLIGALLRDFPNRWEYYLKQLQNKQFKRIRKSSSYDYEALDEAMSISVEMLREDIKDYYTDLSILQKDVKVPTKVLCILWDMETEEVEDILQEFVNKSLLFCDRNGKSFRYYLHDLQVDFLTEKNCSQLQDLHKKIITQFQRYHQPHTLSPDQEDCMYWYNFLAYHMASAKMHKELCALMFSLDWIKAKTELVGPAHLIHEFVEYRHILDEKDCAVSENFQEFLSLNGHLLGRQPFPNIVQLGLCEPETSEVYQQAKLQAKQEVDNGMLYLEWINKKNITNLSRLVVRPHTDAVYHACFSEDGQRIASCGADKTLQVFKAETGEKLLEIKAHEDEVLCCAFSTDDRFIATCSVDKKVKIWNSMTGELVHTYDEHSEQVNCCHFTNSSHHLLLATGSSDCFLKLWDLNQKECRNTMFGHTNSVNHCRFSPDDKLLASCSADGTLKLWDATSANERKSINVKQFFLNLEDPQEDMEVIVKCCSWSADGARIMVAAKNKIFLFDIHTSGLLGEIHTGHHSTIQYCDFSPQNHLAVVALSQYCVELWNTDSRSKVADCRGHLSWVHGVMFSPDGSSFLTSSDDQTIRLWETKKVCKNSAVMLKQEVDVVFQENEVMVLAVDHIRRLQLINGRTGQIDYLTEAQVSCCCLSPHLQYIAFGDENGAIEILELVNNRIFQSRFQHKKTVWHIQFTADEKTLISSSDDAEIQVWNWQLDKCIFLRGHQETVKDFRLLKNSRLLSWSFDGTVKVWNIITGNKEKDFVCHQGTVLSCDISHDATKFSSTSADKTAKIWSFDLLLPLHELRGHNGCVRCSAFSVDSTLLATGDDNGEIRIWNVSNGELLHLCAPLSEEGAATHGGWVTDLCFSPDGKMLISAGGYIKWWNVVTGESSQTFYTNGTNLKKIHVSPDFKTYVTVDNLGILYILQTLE
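Material: reconstituted apoptosome of Apaf-1, cytochrome c, caspase-9, procaspase-3; times: 30 min preincubation, 50 min reaction, room temperature; measured by: fluorescence, 540 nm emission, 480 nm excitation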
Rh110 act interf: Rh110 fluorescence interference by putative Apaf-1 activators, confirmation, artefact control for Apaf-1 activator project, biochemical, 20 µM; quenched caspase reaction, Ex480/Em540; fluorescence interference (activity change), % at 20 µM, hits read low; shares compounds with Apaf-1 act; 980 tested, under 10 active; AID 504616, 2011;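 active means mean activity change at or below -40% when tested at 20 µM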
Apaf-1 act conf: Apaf-1 activators, single-dose retest, confirmation, biochemical, fluorescence, DEVD-Rh110, 20 µM | reconstituted apoptosome caspase-3 activity; active compounds read low | AID 504617, 2011 | activity change, negative = activation, % at 20 µM | 980 tested, 5% active | shares compounds with Apaf-1 act;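 active means mean activity change at or below -40%, meaning activation of 40% or more, at 20 µM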
The depositor's hits bear a star; / = no result given.

SMILES | Apaf-1 act | Rh110 act interf | Apaf-1 act conf
Cc1ccc(S(=O)(=O)c2nc(S(C)(=O)=O)sc2N(C)C)cc1 | -90* | -9 | -23
CCOc1ccc(NC(=O)c2c[nH]n3c(=O)cc(C4CCN(C(=O)OC(C)(C)C)CC4)nc23)cc1 | 40 | / | /
CCN(C(=O)Cn1c(=O)n2nc(CCn3nc(C)cc3C)nc2c2ccccc21)c1cccc(C)c1 | -291* | 9 | 16
O=C1c2ccccc2C(=O)C1c1ccc2ccccc2n1 | -334* | 6 | 5
Cc1ccc(NS(=O)(=O)c2ccc(NC(=O)C3CCCO3)cc2)cc1 (stereo not given) | -52* | 6 | 12
CS(=O)(=O)NN1C(=O)c2ccccc2NC1c1ccccc1O (stereo not given) | -64* | 0 | 0
CC/C(=C(\c1ccc(O)cc1)c1ccc(OCCN(C)C)cc1)c1ccccc1 | 65 | / | /
O=[N+]([O-])c1ccc(-c2ccc(C=Nc3cccc4ccccc34)o2)cc1 | 46 | / | /
CCOc1ccccc1N1CCN(C(=O)C2c3ccccc3Oc3ccccc32)CC1 | 41 | / | /
Cc1[nH][nH]c(=O)c1C(c1ccc(-c2cccc(Cl)c2)o1)c1c(C)[nH][nH]c1=O | 87 | / | /
COc1ccc(NC(=O)C(c2ccccn2)N(C(C)=O)c2ccc(C)cc2)cc1 (stereo not given) | -415* | 8 | 6
CCOc1ccc2oc(C(=O)N(C)CC(=O)Nc3ccc(OCC)c(OCC)c3)c(C)c2c1 | -55* | 4 | 14
CN(C)CCCNC(=O)C[C@H]1C[C@H](C(=O)N2CCCCC2)[C@@]2(CCc3ccccc3)c3[nH]c4ccc(Cl)cc4c3CCN2C1=O | 74 | / | /
Fc1ccccc1NC(=S)Nc1cccc2cnccc12 | 97 | / | /
COc1ccccc1N=Nc1ccc(O)c2ncccc12 | 90 | / | /
CCC1Nc2ncnc(N3CCN(c4ccccc4)CC3)c2N(Cc2ccccc2)C1=O (stereo not given) | 60 | / | /
Nc1ccc2nn(-c3ccccc3)nc2c1 | 93 | / | /
CCCCCn1c(NC(=O)c2ccco2)c(S(=O)(=O)c2ccc(C)cc2)c2nc3ccccc3nc21 | 63 | / | /
Cn1/c(=N/NC(=O)c2ccccc2F)sc2ccccc21 | -72* | 5 | 2
Cc1[nH]n(-c2ccccc2)c(=O)c1C(C[N+](=O)[O-])c1ccc(Cl)cc1 (stereo not given) | 88 | / | /
CC(Oc1ccc2ccccc2c1)C(=O)NNC(=O)Nc1ccccc1F (stereo not given) | -132* | -5 | 11
CCOCCCNC(=O)COc1ccc(OC)cc1 | -293* | 12 | 12
CCCCC(=Nc1ccc(N)cc1)C1=C(O)C(C(=O)OC)C(C)(C)CC1=O (stereo not given) | 62 | / | /
CC(=O)Oc1ccc(/C=C2/C(=O)N(c3ccccc3)N=C2C)cc1 | 91 | / | /
CCCCn1c(NC(=O)c2ccc(F)cc2)c(C#N)c2nc3ccccc3nc21 | 95 | / | /
SMILES | Apaf-1 act | Rh110 act interf | Apaf-1 act conf
C/C=C(\C)C(=O)NCCN1C2=NC[C@@H](Cc3ccccc3)N2C[C@@H]1Cc1ccc(OC)cc1 | 40 | / | /
COc1cc(C)c2c(c1C=O)Oc1c(c(C)c(O)c3c1C(O)OC3=O)OC2=O (stereo not given) | 56 | / | /
NCCN1CCN(S(=O)(=O)c2ccc([N+](=O)[O-])cc2)C=C1c1ccc(Cl)cc1 | 43 | / | /
COc1ccc2ccccc2c1C1CC(=O)N2CN(Cc3ccco3)CSC2=C1C#N (stereo not given) | 52 | / | /
FC(F)(F)c1cc(CCN2CCNC[C@@H]2CC2CCCCC2)cc(C(F)(F)F)c1 | 79 | / | /
COc1cc(NC(=O)CN2C(=O)NC3(CCOc4ccccc43)C2=O)cc(OC)c1 (stereo not given) | 59 | / | /
COc1ccc(/C(O)=C2/C(=O)C(=O)N(Cc3ccco3)C2c2cccs2)cc1 (stereo not given) | -64* | 7 | 13
O=C1CC(CC(=O)N/N=C/c2ccccc2[N+](=O)[O-])=NN1 | 46 | / | /
Cc1c(C(=O)Nc2ccncc2)sc2nc(-c3ccc(F)cc3)cn12 | -44* | 7 | -27
COc1ccc(Br)cc1C1CC(=O)N2CN(C)CSC2=C1C#N (stereo not given) | 42 | / | /
